HCT116 PTEN-null = suppresses growth of cells with PTEN deletion. HCT116 PTEN-null viability, CellTiter-Glo, 60 h; stronger effect = lower value. viability, % at 10 µM. hit rate 1.2% among 140,000. AID 827;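 active means viability at or below a set limit, 4 SD under the median of all tested compounds, cut at about 3.7% in these data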;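 further: PTEN knockout HCT116 line with beta catenin targeted HCT116 as companion control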
HUVEC inhibit = blocks proliferation of human endothelial cells; HUVEC proliferation, CellTiter-Glo luminescence, 72 h; stronger effect = lower value; viability, % at 10 µM (by protocol); hit rate 1.1% among 86,000; AID 648;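 active means viability at or below 30%; inactive means viability above 30%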
HCT116 bCat-KO = beta-catenin-lacking colon tumor cell growth suppression. hit rate 1.5% among 140,000. HCT116 beta-catenin knockout viability, CellTiter-Glo, 60 h; stronger effect = lower value. viability, % at 10 µM. AID 818;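 active means viability at or under a set limit, the compound median less 4 SD, cut at about 6% in these data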
H69AR inhibit = growth inhibitors of human H69AR lung tumor cells; H69AR lung tumor viability, ATP luminescence, 72 h; stronger effect = lower value; hit rate 6% among 85,000; viability, % at 10 µM; AID 598;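 active means viability at or below 40%; inactive means viability above 40%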;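 further: multidrug resistant small cell line overexpressing MRP-1 efflux transporter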
Fibroblast inh = blocks proliferation of human lung fibroblasts; AID 719; LL 47 human lung fibroblast viability, ATP luminescence; stronger effect = lower value; hit rate 1.1% among 85,000; viability, % at 10 µM;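 active means viability at or below 50% in the single dose screen; inactive means viability above 50%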;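 further: compound exposure lasted 72 h before the ATP readout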
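Material: human LL 47 lung fibroblast cells; quantity: 1,150 cells/well; medium: IMEM plus 15% FBS; doses: 0.1% DMSO in all compound wells; timing: overnight attachment after seeding, then 72 h compound exposure at 37 °C; detection: CellTiter-Glo luminescence; measure: % viability of median cell-only signal; controls: cell-only wells, no compound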
A number is an active result; - = inactive; . = not tested or not shown. Shown is part of a subset that was picked to be rich in hits.

SMILES	HCT116 PTEN-null	HUVEC inhibit	HCT116 bCat-KO	H69AR inhibit	Fibroblast inh
CCOC(=O)c1cccc(Nc2ncnc3ccc(C)cc23)c1	-	-	-	22	-
CCCCc1c(O)nc2sc3cc(OC)ccc3n2c1=O	-	.	-	.	.
Cn1c(=O)c2c3c(sc2n2c(SCc4ccccc4)nnc12)CCCC3	-	.	-	.	.
COc1ccc(OCCn2nnc(-c3ccc(Cl)cc3)n2)cc1	-	.	-	.	.
Cc1ccc(C)c(N2CCN(C(=O)COc3cc(=O)n(C)c4ccccc34)CC2)c1	-	-	-	-	-
O=C1CCCCCN1Sc1ccccc1	-	-	-	3.0	-
CC(=O)Nc1ccc(S(=O)(=O)N2CCN(c3cc(C)nc4ccccc34)CC2)cc1	-	-	-	-	-
Cc1c(-c2ccccc2)oc2c(C(=O)N3CCN(c4ccc([N+](=O)[O-])cc4)CC3)cccc2c1=O	-	.	-	.	.
CCN(CC)S(=O)(=O)c1ccc(-c2nnc(SCc3nnc(-c4ccc(C)cc4)o3)n2CC)cc1	-	-	-	-	-
CN1CC2=Cc3ccccc3OC23Oc2ccccc2C=C3C1	-	-	-	21	-
CCCCN(Cc1ccco1)C(=O)c1cc2c(=O)[nH]c3ccc(C)cc3c2s1	-	4.4	-	28.3	-
COc1ccc(S(=O)(=O)/N=C2/C=CC(=O)C(C)=C2C)cc1	-	.	-	.	.
Cc1ccc(C)c(N2CCN(C(=O)CCCOc3cc(=O)n(C)c4ccccc34)CC2)c1	-	-	-	2.8	-
Cc1c(CCC(=O)O)c(=O)oc2cc(O)ccc12	-	-	-	-	-
COc1ccc(S(=O)(=O)Nc2cc3c(C(C)=O)c(C)oc3c3ccccc23)cc1	-	-	-	25	-
CC12CNCC(C)(CN(C(c3ccccc3)c3ccccc3)C1)C2	-	-	-	-	-
CN1CCN(C2=Cc3ccccc3Sc3cc(F)c(Cl)cc32)CC1	-	8.8	-	0.0	-
Clc1ccc(-n2nnnc2-c2cnc(-c3ccncc3)nc2-c2cccs2)cc1	-	-	-	9.8	-
Cc1ccccc1N1C(=O)CC(Sc2nnc(-c3ccccc3)o2)C1=O (stereo not drawn)	-	-	-	1.8	46
Cc1nc(NNC(=O)c2ccc(Cl)cc2Cl)cc(-c2ccccc2)n1	-	-	-	-	-
COc1ccc(/C=C/C(=O)c2ccccc2O)cc1	-	.	-	.	.
O=C(COC(=O)c1n[nH]c2ccccc12)NC(=O)NC12CC3CC(CC(C3)C1)C2	1.4	-	-	17	-
CC(C)OC(=O)c1cccc(NC(=O)c2ccccc2)c1	-	-	-	30	-
CCn1cc(Cl)c(C(=O)N2N=C3/C(=C/c4cccs4)CCCC3C2c2cccs2)n1 (stereo not drawn)	-	-	-	38	-
Cc1c(C2Nc3ccccc3NC3=C2C(=O)CC(C)(C)C3)cnn1C (stereo not drawn)	-	-	-	-	-
SMILES	HCT116 PTEN-null	HUVEC inhibit	HCT116 bCat-KO	H69AR inhibit	Fibroblast inh
CN(c1ccccc1)S(=O)(=O)c1ccc(Cl)c(C(=O)Nc2ccc(-c3nc4ccccc4[nH]3)cc2)c1	-	.	-	.	.
CCOc1cc(CNCCc2ccc(S(N)(=O)=O)cc2)cc(Cl)c1OCc1ccccc1	1.9	.	1.5	.	.
Cn1c(=O)[nH]c2cc3ccccc3cc21	-	-	-	-	-
Clc1cccc(Cl)c1COn1nnc2ccccc21	-	-	-	35	-
Cc1ccc(-n2nnnc2CSc2nnc(-c3ccc(O)cc3)o2)cc1	-	.	-	.	.
CCOC(=O)CNC(=O)CSc1nc2ncc(Br)cc2[nH]1	-	-	-	.	-
CCN(CC)CC(=O)Nc1ccc(-c2nc3cc(NC(=O)CN(CC)CC)ccc3o2)cc1	-	-	-	-	44
COc1ccc2[nH]c3nc(SCC(=O)Nc4ccc5c(c4)OCO5)nnc3c2c1	-	.	-	.	.
Cc1cc(C)c2c(CN3CCN(Cc4ccc5c(c4)OCO5)CC3)cc(=O)oc2c1C	-	-	-	33	-
CCc1ccc(NC(=O)CCc2nc3cccnc3n2Cc2ccc(OC)cc2)cc1	-	-	-	18.1	44.8
COc1ccc(N=c2oc3c(OC)cccc3cc2C(=O)NCc2ccco2)c(OC)c1	-	-	1.8	-	-
CCCCCCCCCCCCCCCC[n+]1cccc2ccccc21	1.7	.	1.4	.	.
NC(=O)Cn1c(S(=O)(=O)Cc2ccccc2)nc2ccccc21	.	-	.	-	-
O=C1C(=O)c2c(C(=O)c3ccccc3)coc2-c2ccccc21	1.5	3.2	1.8	0.5	35.9
CC(C)(C)n1cnc2cc(NS(=O)(=O)c3ccccc3)ccc21	-	-	-	-	39

Screening data: PubChem BioAssay, SRMLSC
